SMILES strings stand for the structures. Calls of active or inactive are those of the source. No cut-off for these calls is given here.

The values below come from ChEMBL document CHEMBL4270661 (Bioorg Med Chem, 2018).

Data set [1] can be described thus: Induction of microtubule depolymerization in rat A10 cells assessed as cellular microtubule loss incubated for 18 hrs by DAPI staining-based indirect immunofluorescence assay. Conditions: A10, 18 h. Format: cell-based.
The target in data set [2] is T1, Tubulin (Homo sapiens) (UniProt P68371+Q9H4B7+P0DPH7+P68366+Q13509+Q71U36+P04350+Q3ZCM7+P07437+P68363+Q9BQE3+Q6PEY2+Q13885+Q9BVA1+Q9BUF5). Nature of the data set: Inhibition of [3H]-colchicine binding to tubulin (unknown origin) at 5 uM relative to control. It counts as protein-complex assay.
The target in data set [3] is T1, Tubulin (Homo sapiens). The data set is described as follows: Inhibition of [3H]-colchicine binding to tubulin (unknown origin) at 0.5 uM relative to control. Format: protein-complex assay.
Another data set has as its system SK-OV-3. Nature of the data set: Antiproliferative activity against human SKOV3 cells after 48 hrs by sulforhodamine B assay. Conditions: SK-OV-3, 48 h. It counts as functional, cell-based. The method, boiled down:
(§1)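 SRB assay: cells plated at set densities, left 24 h to attach and grow, then exposed in triplicate wells to a concentration range for 48 h (DMSO vehicle). Cells fixed, protein stained with SRB. Cells kept at 37 °C, 5% CO2.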

Data set [4] in a line: Resistance index, ratio of IC50 for human HeLa cells expressing wild type beta3 tubulin to IC50 for human HeLa cells. Format: functional. The method, boiled down:
(§2)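 Relative resistance (Rr): IC50 in resistant line divided by IC50 in isogenic parental line, from 48 h SRB assays (HeLa WT βIII vs HeLa; SK-OV-3/MDR-1-6/6 vs SK-OV-3).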

In data set [5] the test system is MDA-MB-435. The data set is described as follows: Antiproliferative activity against human MDA-MB-435 cells after 48 hrs by sulforhodamine B assay. Format: functional, cell-based. Conditions: MDA-MB-435, 48 h. The method, boiled down: as §1
(In general: In SRB staining, fixed cells bind dye roughly in proportion to their protein.)

Data set [6] concerns HeLa. Nature of the data set: Antiproliferative activity against human HeLa cells after 48 hrs by sulforhodamine B assay. It counts as functional, cell-based. The method in brief:
as §1

A short description of data set [7]: Resistance index, ratio of IC50 for human SKOV3-MDR1-M6/6 cells to IC50 for human SKOV3 cells. It counts as functional. The method, boiled down: as §2
For data set [8], the system named is HeLa. The data set is described as follows: Antiproliferative activity against human HeLa cells expressing wild type beta3 tubulin after 48 hrs by sulforhodamine B assay. Format: functional, cell-based. The method in brief: as §1
Data set [9] is described as follows: Antiproliferative activity against human SKOV3-MDR1-M6/6 cells after 48 hrs by sulforhodamine B assay. It counts as functional. Conditions: SKOV3-MDR1-M6/6, 48 h. The method, boiled down: as §1
Data set [10] concerns NCI/ADR-RES. Conditions: Homo sapiens, 10 mg/kg.
Data set [11] has as its system MDA-MB-231. The data set is described as follows: Antitumor activity against human MDA-MB-231 cells xenografted in athymic Foxn1nu/Foxn1nu mouse assessed as tumor growth inhibition at 10 mg/kg, ip, administered on day 1,2,3,8,9 and 10. It counts as functional, organism-based. For orientation: In xenograft studies the graft and the host belong to different species.

For data set [12], the system named is Mus musculus. The data set is described as follows: Toxicity in athymic Foxn1nu/Foxn1nu mouse xenografted with human MDA-MB-435 cells assessed as body weight loss at 75 mg/kg, ip, administered on day 1,2,3,4 and 9. Conditions: in vivo. It counts as organism-based. The method, boiled down:
(§3)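 Female athymic nude mice bearing bilateral MDA-MB-435 flank tumors, 10 tumors per group, given 75 mg/kg ip (PBS, <5% solvent). Individual body weights tracked through the trial as percent change, mean ± SEM, vs untreated controls.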

Data set [13] has as its system Mus musculus. The data set is described as follows: Toxicity in athymic Foxn1nu/Foxn1nu mouse xenografted with human MDA-MB-435 cells assessed as occurence of neurological side effects at 75 mg/kg, ip, administered on day 1,2,3,4 and 9. Format: organism-based. Conditions: in vivo.
Data set [14] relates to MDA-MB-435. The data set is described as follows: Antitumor activity against human MDA-MB-435 cells xenografted in athymic Foxn1nu/Foxn1nu mouse assessed as tumor growth inhibition at 75 mg/kg, ip, administered on day 1,2,3,4 and 9. Format: functional, organism-based. The method, boiled down: (§4)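 Female athymic nude mice, 6 weeks old, bilateral flank implants of MDA-MB-435 tumor fragments. Grouped at ~200 mm³ (5 mice, 10 tumors per group), randomized. 75 mg/kg ip per dose, stock in ethanol or water diluted in PBS (<5% solvent), vs untreated controls. Caliper volume (width × length × height), tumor mass at trial end (day 15), mean ± SEM.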

Data set [15] relates to MDA-MB-231. The data set is described as follows: Antitumor activity against human MDA-MB-231 cells xenografted in athymic Foxn1nu/Foxn1nu mouse assessed as tumor growth inhibition at 75 mg/kg, ip, administered on day 1,2,3,8,9 and 10. It counts as functional, organism-based.
Data set [16] relates to MDA-MB-435. Nature of the data set: Antitumor activity against human MDA-MB-435 cells xenografted in athymic Foxn1nu/Foxn1nu mouse assessed as tumor growth inhibition at 75 mg/kg, ip, administered on day 1,2,3,4,7,9 and 11. Format: functional, organism-based. The method, boiled down: as §4
Data set [17] has as its system NCI/ADR-RES. Nature of the data set: Antitumor activity against p-gp expressing human NCI/ADR-RES cells xenografted in athymic Foxn1nu/Foxn1nu mouse assessed as tumor growth inhibition at 75 mg/kg, ip administered on day 1,3 and 5 measured on day 9. Format: functional, organism-based. The method in brief: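 Female athymic nude mice, bilateral flank NCI/ADR-RES (Pgp-expressing) tumor transplants, 8-9 tumors per group. […] Caliper tumor volume, mean ± SEM, compared on day 9 when the trial was stopped.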

Data set [18] has as its system Mus musculus. The data set is described as follows: Toxicity in athymic Foxn1nu/Foxn1nu mouse xenografted with human MDA-MB-435 cells assessed as body weight loss at 75 mg/kg, ip, administered on day 1,2,3,4,7,9 and 11. It counts as organism-based. Conditions: in vivo. The method, boiled down: as §3
For data set [19], the system named is Mus musculus. The data set is described as follows: Toxicity in athymic Foxn1nu/Foxn1nu mouse xenografted with human MDA-MB-435 cells assessed as occurence of neurological side effects at 75 mg/kg, ip, administered on day 1,2,3,4,7,9 and 11. Format: organism-based. Conditions: in vivo.

As a reminder, the EC50 is the midpoint of the concentration-response curve. What is called inhibition is the drop in the measured response relative to a control, in per cent. With `COc1ccc(Nc2nc(C)nc3ccn(C)c23)cc1`, the EC50 in data set [1] was over 10000 nM. This molecule came in with an inhibition at Tubulin (Homo sapiens) [2] of 4.2%.

For orientation: IC50 means the concentration that inhibits the measured activity by half. Low readings indicate greater potency, high ones weaker potency. On to `COc1ccc(N(C)c2nc(C)nc3ccn(CC(C)C)c23)cc1.Cl`, for which the inhibition worked out at 67% at Tubulin (Homo sapiens) [3] and 95% on Tubulin (Homo sapiens) [2]. The IC50 in the data set with SK-OV-3 amounted to 26 nM; in the data set on MDA-MB-435 [5] it was 39 nM; in the data set on HeLa [6], 26 nM; in the data set on HeLa [8], 23 nM; in data set [9] it was 25 nM. The “Ratio IC50” value in [4] is on record as 0.9; in data set [7], 1. In addition, in [1], the EC50 came out at 55 nM.

Regarding `COc1ccc(N(C)c2nc(C)nc3cc[nH]c23)cc1`, the EC50 in [1] was determined as 1200 nM. This molecule came in with an inhibition at Tubulin (Homo sapiens) [2] of 60%.

With `COc1ccc2c(c1)CCCN2c1nc(C)nc2ccn(C)c12.Cl`, the values for the inhibition at Tubulin (Homo sapiens) [3] and at Tubulin (Homo sapiens) [2] were 72% and 98%, respectively. Further, the IC50 in the data set with SK-OV-3 worked out at 30 nM; in the data set with MDA-MB-435 [5] it was 21 nM; in the data set on HeLa [6] it was 27 nM; with HeLa [8], 33 nM; in data set [9], 31.5 nM. The “Ratio IC50” value came to 1.2 in data set [4] and 1.1 in data set [7]. Further, the EC50 in [1] was determined as 39 nM.

With `COc1ccc(Nc2nc(C)nc3cc[nH]c23)c(OC)c1`, in data set [1], the EC50 is over 10000 nM. On Tubulin (Homo sapiens) [2], the inhibition worked out at 0%.

`COc1ccc(/C=C\c2cc(OC)c(OC)c(OC)c2)cc1O` [COMBRETASTATIN A4]: in data set [1], the EC50 came out at 9.8 nM. This molecule also returned a 50% inhibitory concentration (IC50) in data set [9] of 7 nM.

With `COc1ccc2c(c1)CCCN2c1nc(C)nc2cc[nH]c12`, in [1], the EC50 amounted to 230 nM. At Tubulin (Homo sapiens) [2], this molecule yielded an inhibition of 70%.

In the data set with SK-OV-3, `CC(=O)O[C@H]1C(=O)[C@@]2(C)[C@H]([C@H](OC(=O)c3ccccc3)[C@]3(O)C[C@H](OC(=O)[C@H](O)[C@@H](NC(=O)c4ccccc4)c4ccccc4)C(C)=C1C3(C)C)[C@]1(OC(C)=O)CO[C@@H]1C[C@@H]2O` [PACLITAXEL] gave a half-inhibitory concentration (IC50) of 5 nM. In the data set with NCI/ADR-RES [10], the TGI result was “inactive”. Also, the TGI entry with MDA-MB-231 [11] was “Active”.

With `COc1ccc(Nc2nc(C)nc3cc[nH]c23)cc1`, the EC50 in [1] was over 10000 nM. Moreover, the inhibition at Tubulin (Homo sapiens) [2] amounted to 5.8%.

As to `CCn1ccc2nc(C)nc(N(C)c3ccc(OC)cc3)c21`, the values for the inhibition at Tubulin (Homo sapiens) [3] and on Tubulin (Homo sapiens) [2] were 79% and 96%, respectively. In addition, the half-inhibitory concentration (IC50) in the data set with SK-OV-3 was determined as 17 nM; in the data set with MDA-MB-435 [5] it was 10.8 nM; in the data set on HeLa [6], 17 nM; in the data set on HeLa [8], 14 nM; in [9], 19.3 nM. Besides, the figures for the “Ratio IC50” value in data set [4] and in [7] were 0.8 and 1.1, respectively. In [1], the EC50 came out at 28 nM.

Regarding `COc1ccc(Nc2nc(C)nc3ccn(C)c23)c(OC)c1`, in data set [1], the EC50 was over 10000 nM. On Tubulin (Homo sapiens) [2], the inhibition was 14%.

With `CCCCn1ccc2nc(C)nc(N(C)c3ccc(OC)cc3)c21.Cl`, the results for the inhibition on Tubulin (Homo sapiens) [3] and on Tubulin (Homo sapiens) [2] were 82% and 96%, respectively. Further, the half-maximal inhibitory concentration (IC50) in the data set with SK-OV-3 came to 13 nM; in the data set on MDA-MB-435 [5] it was 27 nM; with HeLa [6], 14 nM; with HeLa [8] it was 10 nM; in data set [9], 15 nM. Also, the “Ratio IC50” value in [4] was 0.7; in data set [7], 1.2. The EC50 in [1] turned out to be 32 nM.

Regarding `COc1ccc(N(C)c2nc(C)nc3ccn(C(C)C)c23)cc1.Cl`, the figures for the inhibition at Tubulin (Homo sapiens) [3] and on Tubulin (Homo sapiens) [2] were 60% and 92%, respectively. Also, the IC50 amounted to 31 nM with SK-OV-3; 21 nM in the data set with MDA-MB-435 [5]; 32 nM with HeLa [6]; 20 nM in the data set with HeLa [8]; 58 nM in data set [9]. Besides, the “Ratio IC50” value in data set [4] turned out to be 0.6; in data set [7], 1.9. Also, in data set [1], the EC50 came out at 42 nM.

For `COc1ccc(N(C)c2nc(C)nc3ccn(C)c23)cc1.Cl`, the Activity result in the data set with Mus musculus [12] was “Non-Toxic”; with Mus musculus [13] it was “Toxic”. Also, the inhibition turned out to be 79% at Tubulin (Homo sapiens) [3] and 99% on Tubulin (Homo sapiens) [2]. The 50% inhibitory concentration (IC50) in the data set with SK-OV-3 worked out at 5.2 nM; in the data set with MDA-MB-435 [5], 4.3 nM; in the data set on HeLa [6] it was 5 nM; in the data set with HeLa [8] it was 4.3 nM; in data set [9], 6 nM. The “Ratio IC50” value in data set [4] turned out to be 0.9; in data set [7], 1.2. For the same molecule, the EC50 in [1] is 7.4 nM. For the same molecule, the TGI result in the data set on MDA-MB-435 [14] is “Active”.

On to `CCCn1ccc2nc(C)nc(N(C)c3ccc(OC)cc3)c21.Cl`, for which the inhibition at Tubulin (Homo sapiens) [3] was determined as 86%; at Tubulin (Homo sapiens) [2], 97%. For the same molecule, the IC50 in the data set with SK-OV-3 amounted to 5 nM; in the data set on MDA-MB-435 [5] it was 9 nM; in the data set with HeLa [6], 5.9 nM; in the data set with HeLa [8] it was 5.1 nM; in data set [9], 7 nM. Besides, the TGI result in the data set on MDA-MB-231 [15], in the data set with MDA-MB-435 [16] and in the data set with NCI/ADR-RES [17] was “Active” throughout. Besides, the “Ratio IC50” value in data set [4] is 0.9; in [7] it was 1.4. Further, the Activity result in the data set with Mus musculus [18] and with Mus musculus [19] was “Non-Toxic” in each case. Besides, in data set [1], the EC50 came to 20 nM.
